Source: ChEMBL document CHEMBL3286113, “New potent antibacterial oxazolidinone (MRX-I) with an improved class safety profile” (J Med Chem, 2014)
Converted amounts (≈) assume the structure as drawn.

What was measured:
[1] = system: Homo sapiens; assay: Toxicity in fasted human at 50 to 1800 mg, po; assay type: organism-based; conditions: in vivo
Summary of the method: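 Randomized, double-blind, placebo-controlled single ascending dose study in healthy Chinese subjects under fasting conditions. Eight groups received single oral doses of 50, 100, 200, 400, 800, 1200, 1600 or 1800 mg, with tolerability assessed.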

[2] = Half life in female rat at 5 mg/kg, po; assay type: ADME, organism-based; set-up: dose 5 mg/kg, route oral; conditions: in vivo
[3] = system: Rattus norvegicus; assay: Toxicity in female rat assessed as effect on mean corpuscular volume at 200 to 300 mg/kg/day, po bid administered for 4 weeks (reference value: 53.72 fL); assay type: organism-based; set-up: route oral; conditions: in vivo, 672 h
[4] = system: Rattus norvegicus; assay: Toxicity in female rat assessed as effect on mean corpuscular volume at 20 mg/kg/day, po bid administered for 4 weeks (reference value: 53.72 fL); assay type: organism-based; set-up: route oral; conditions: in vivo, 672 h
[5] = system: Staphylococcus aureus; assay: Antibacterial activity against methicillin-resistant Staphylococcus aureus isolate 0605 in mouse thigh infection model assessed as reduction of log10 CFU per thigh at 80 mg/kg, po; assay type: functional
[6] = system: Streptococcus pneumoniae; assay: Antibacterial activity against penicillin-sensitive Streptococcus pneumoniae isolate 0806 in po dosed mouse systemic infection model; assay type: functional; conditions: isolate 0806, po
[7] = system: Streptococcus anginosus; assay: Antibacterial activity against Streptococcus anginosus; assay type: functional
[8] = AUC (0 to t) in female rat at 45 mg/kg, po; assay type: ADME, organism-based; set-up: dose 45 mg/kg, route oral; conditions: plasma
Summary of the method: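 Rat PK by gender, with single oral doses of 5, 15 and 45 mg/kg and an iv dose of 5 mg/kg. Tmax, Cmax, T1/2 and AUC0−t were reported per gender.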

[9] = system: Homo sapiens; assay: Toxicity in human at 600 to 800 mg, po administered as single dose with meal on day 1 and day 15 followed by bid with meal on day 2 to day 14 measured during compound treatment; assay type: organism-based; conditions: in vivo
[10] = biological target: Cytochrome P450 2C9 (Homo sapiens, UniProt P11712); assay: Inhibition of CYP2C9 (unknown origin) at 1 to 200 uM; assay type: ADME
Chain of Cytochrome P450 2C9 (P11712 whole entry): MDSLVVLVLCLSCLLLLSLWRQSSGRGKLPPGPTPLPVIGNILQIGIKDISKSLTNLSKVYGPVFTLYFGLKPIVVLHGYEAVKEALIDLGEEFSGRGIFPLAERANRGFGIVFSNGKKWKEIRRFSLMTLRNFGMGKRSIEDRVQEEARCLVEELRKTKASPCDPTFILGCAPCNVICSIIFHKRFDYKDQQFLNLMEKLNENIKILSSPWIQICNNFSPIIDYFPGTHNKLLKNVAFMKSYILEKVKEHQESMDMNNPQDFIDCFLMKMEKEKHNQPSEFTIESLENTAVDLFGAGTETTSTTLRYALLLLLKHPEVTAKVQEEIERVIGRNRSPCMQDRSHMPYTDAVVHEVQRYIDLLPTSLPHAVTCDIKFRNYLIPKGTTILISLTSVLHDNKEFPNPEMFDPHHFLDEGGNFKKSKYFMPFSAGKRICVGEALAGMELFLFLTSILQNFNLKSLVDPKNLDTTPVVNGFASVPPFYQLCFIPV

[11] = system: Staphylococcus aureus; assay: Antibacterial activity against methicillin-sensitive Staphylococcus aureus isolate 15; assay type: functional
[12] = species on record: Rattus norvegicus; assay: Drug uptake in rat measured over 7 days; assay type: ADME, organism-based; conditions: in vivo, 168 h
[13] = system: Rattus norvegicus; assay: Toxicity in rat assessed as mortality at 200 mg/kg, po bid administered for 4 weeks measured on day 14; assay type: organism-based; set-up: dose 200 mg/kg, route oral; conditions: in vivo, 672 h
Summary of the method: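 Rats, 10 per gender per group, given drug orally twice daily at 20, 100 and 200/300 mg/kg/day for 4 weeks, then a 4-week recovery period. The top dose of 200 mg/kg/day was raised to 300 mg/kg/day on day 15. The comparator was dosed the same way at 100 and 200 mg/kg/day. Monitoring covered mortality, body weight, hematology and bone marrow, with blood taken for TK on days 1, 14 and 28.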

[14] = system: Rattus norvegicus; assay: Toxicity in female rat assessed as effect on mean corpuscular hemoglobin level at 100 mg/kg/day, po bid administered for 4 weeks (reference value: 19.5 pg); assay type: organism-based; set-up: route oral; conditions: in vivo, 672 h
[15] = system: Streptococcus pneumoniae; assay: Antibacterial activity against Streptococcus pneumoniae assessed as time required for growth inhibition; assay type: functional
[16] = Tmax in male rat at 15 mg/kg, po; assay type: ADME, organism-based; set-up: dose 15 mg/kg, route oral; conditions: in vivo
Summary of the method: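 Male and female rats received single oral doses of 5, 15 or 45 mg/kg, with 5 mg/kg iv as a reference arm. Tmax was read from the plasma concentration–time profile for each gender.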

[17] = Half life in male rat at 45 mg/kg, po; assay type: ADME, organism-based; set-up: dose 45 mg/kg, route oral; conditions: in vivo
[18] = biological target: MAO-A (Homo sapiens, UniProt P21397); assay: Ratio of compound IC50 to linezolid IC50 for MAO-A (unknown origin) by fluorescence plate reader analysis; assay type: ADME
Chain of MAO-A (P21397 whole entry): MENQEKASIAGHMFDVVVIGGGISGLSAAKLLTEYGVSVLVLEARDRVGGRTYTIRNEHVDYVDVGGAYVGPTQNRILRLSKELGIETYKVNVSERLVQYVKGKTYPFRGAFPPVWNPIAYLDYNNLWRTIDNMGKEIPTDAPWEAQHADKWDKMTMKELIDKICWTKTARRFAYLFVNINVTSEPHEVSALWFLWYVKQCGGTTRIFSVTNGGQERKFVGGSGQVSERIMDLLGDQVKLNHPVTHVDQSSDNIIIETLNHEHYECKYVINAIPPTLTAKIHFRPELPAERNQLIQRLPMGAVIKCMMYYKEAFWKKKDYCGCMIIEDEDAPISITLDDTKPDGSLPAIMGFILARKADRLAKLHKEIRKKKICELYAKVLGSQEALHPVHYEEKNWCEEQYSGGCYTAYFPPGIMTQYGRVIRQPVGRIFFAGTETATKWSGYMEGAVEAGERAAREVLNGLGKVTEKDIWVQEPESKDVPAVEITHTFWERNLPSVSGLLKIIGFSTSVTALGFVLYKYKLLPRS

[19] = system: Homo sapiens; assay: Toxicity in human assessed as change in neutrophil count at 600 to 800 mg, po administered as single dose with meal on day 1 and day 15 followed by bid with meal on day 2 to day 14 measured during compound treatment; assay type: organism-based; conditions: in vivo
[20] = Cmax in human at 800 mg, po administered as single dose with meal measured on day 15; assay type: ADME, organism-based; set-up: dose 800 mg, route oral; conditions: in vivo
Summary of the method: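 Randomized, double-blind, placebo-controlled multiple-dose study in 32 healthy subjects, half male and half female. Each dose was taken with a meal, at 600 or 800 mg, 28 doses over 15 days. A single dose on days 1 and 15 gave full PK; BID (Q12h) dosing ran on days 2–14.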

[21] = Cmax in male rat at 15 mg/kg, po; assay type: ADME, organism-based; set-up: dose 15 mg/kg, route oral; conditions: in vivo
[22] = system: Staphylococcus aureus; assay: Antibacterial activity against Staphylococcus aureus measured after 2 serial passages; assay type: functional
[23] = Tmax in human at 600 mg, po administered as single dose with meal measured on day 15; assay type: ADME, organism-based; conditions: in vivo
Summary of the method: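 Randomized, double-blind, placebo-controlled multiple-dose study in 32 healthy subjects, half male and half female. Dosing was 600 or 800 mg orally with a meal, 28 doses over 15 days. A single dose was given on days 1 and 15 for full PK, with Q12h (BID) dosing on days 2−14.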

[24] = system: L5178Y; assay: Mutagenicity in mouse tk +/- L5178Y cells assessed as increase in gene mutation frequency at 62.5 to 1000 ug/mL in presence of S9 fraction
[25] = system: Staphylococcus aureus; assay: Antibacterial activity against Staphylococcus aureus assessed as time required for growth inhibition; assay type: functional
[26] = system: Staphylococcus aureus; assay: Antibacterial activity against methicillin-sensitive Staphylococcus aureus ATCC 29213 in mouse thigh infection model assessed as reduction of log10 CFU per thigh at 40 mg/kg, po; assay type: functional
Summary of the method: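 Mouse thigh infection with S. aureus ATCC29213 (MSSA), 10 animals per dosing group. Oral doses were 5, 10, 20, 40 and 80 mg/kg. The read-out was log CFU per thigh after treatment, and the reduction (ΔLogCFU/thigh) was reported.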

[27] = system: Homo sapiens; assay: Toxicity in human assessed as change in RBC count at 600 to 800 mg, po administered as single dose with meal on day 1 and day 15 followed by bid with meal on day 2 to day 14 measured during compound treatment; assay type: organism-based; conditions: in vivo
[28] = biological target: Cytochrome P450 2E1 (Homo sapiens, UniProt P05181); assay: Inhibition of CYP2E1 (unknown origin); assay type: ADME
Chain of Cytochrome P450 2E1 (P05181 whole entry): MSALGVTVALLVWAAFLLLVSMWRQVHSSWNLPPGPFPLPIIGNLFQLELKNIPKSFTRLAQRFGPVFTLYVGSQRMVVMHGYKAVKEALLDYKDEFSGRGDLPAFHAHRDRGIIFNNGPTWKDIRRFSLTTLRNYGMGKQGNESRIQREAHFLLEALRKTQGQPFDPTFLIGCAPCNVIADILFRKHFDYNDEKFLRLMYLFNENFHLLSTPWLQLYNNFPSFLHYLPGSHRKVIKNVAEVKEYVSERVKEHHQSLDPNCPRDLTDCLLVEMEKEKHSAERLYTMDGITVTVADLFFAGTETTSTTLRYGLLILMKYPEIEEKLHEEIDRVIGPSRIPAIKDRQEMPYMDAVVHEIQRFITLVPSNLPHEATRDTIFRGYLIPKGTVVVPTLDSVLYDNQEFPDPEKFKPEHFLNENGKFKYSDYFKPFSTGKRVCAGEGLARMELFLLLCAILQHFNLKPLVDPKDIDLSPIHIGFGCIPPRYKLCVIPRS

[29] = system: Streptococcus dysgalactiae subsp. equisimilis; assay: Antibacterial activity against Streptococcus equisimilis; assay type: functional
[30] = Tmax in fasted human at 600 mg, po administered as single dose; assay type: ADME, organism-based; conditions: in vivo
Summary of the method: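 Randomized single-dose, three-period Latin-square crossover in 12 healthy volunteers (six per gender), fasting. Single oral doses of 300, 600 and 900 mg were separated by a 1-week washout. PK parameters were derived by noncompartmental analysis.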

[31] = system: Staphylococcus aureus; assay: Antibacterial activity against Staphylococcus aureus; assay type: functional
[32] = system: Rattus norvegicus; assay: Toxicity in female rat assessed as effect on mean corpuscular hemoglobin level at 20 mg/kg/day, po bid administered for 4 weeks (reference value: 19.5 pg); assay type: organism-based; set-up: route oral; conditions: in vivo, 672 h
[33] = system: Enterococcus faecalis; assay: Antibacterial activity against vancomycin-sensitive Enterococcus faecalis ATCC 29212 in po dosed mouse systemic infection model; assay type: functional; conditions: ATCC 29212, po
[34] = system: Homo sapiens; assay: Toxicity in human assessed as change in reticulocyte count at 600 to 800 mg, po administered as single dose with meal on day 1 and day 15 followed by bid with meal on day 2 to day 14 measured during compound treatment; assay type: organism-based; conditions: in vivo
[35] = Cmax in male rat at 5 mg/kg, po; assay type: ADME, organism-based; set-up: dose 5 mg/kg, route oral; conditions: in vivo

## O=C1C=CN(c2c(F)cc(N3C[C@H](CNc4ccon4)OC3=O)c(F)c2F)CC1 [CONTEZOLID]
[1]
  Activity: Non-toxic
[2]
  half-life: 2.07 h
[3]
  Activity: 53.02 fL
[4]
  Activity: 54.52 fL
[5]
  deltalog10CFU: 4.53
[6]
  ED50: 22 mg/kg
[7]
  MIC50: 0.5 µg/mL (≈ 1.22 µM)
  MIC90: 1 µg/mL (≈ 2.45 µM)
[8]
  AUC(0-t): 230 µg·h/mL
[9]
  Activity: Non-toxic
[10]
  inhibition (INH): Not Active
[11]
  MIC: 2 µg/mL (≈ 4.9 µM)
[12]
  Drug uptake: Not Active
[13]
  Activity: Toxic
[14]
  Activity: 20.28 pg
[15]
  Time: 1.8 h
[16]
  Tmax: 1 h
[17]
  half-life: 1.07 h
[18]
  selectivity ratio: 5.2
[19]
  Activity: Non-toxic
[20]
  Cmax: 26400 ng/mL
[21]
  Cmax: 10700 ng/mL
[22]
  MIC: 2 µg/mL (≈ 4.9 µM)
[23]
  Tmax: 0.6 h
[24]
  Activity: Non-toxic
[25]
  Time: 1.6 h
[26]
  deltalog10CFU: 3.42
[27]
  Activity: Non-toxic
[28]
  IC50: 9.6 µM
[29]
  MIC: 1 µg/mL (≈ 2.45 µM)
  MIC50: 1 µg/mL (≈ 2.45 µM)
  MIC90: 1 µg/mL (≈ 2.45 µM)
[30]
  Tmax: 2 h
[31]
  MIC: 2 µg/mL (≈ 4.9 µM)
[32]
  Activity: 20.2 pg
[33]
  ED50: 14.1 mg/kg
[34]
  Activity: Non-toxic
[35]
  Cmax: 4600 ng/mL
